# In ChEMBL document CHEMBL4513216, “Probing the Open Global Health Chemical Diversity Library for Multistage-Active Starting Points for Next-Generation Antimalarials” (ACS Infect Dis, 2020):
# Experiment: Toxicity liver stage against HepG2, at 10uM
# Assay type: cell-based
# Design: test concentration 10 uM, cell line HepG2-A16-CD81EGFP
# Conditions: human, HepG2-A16-CD81EGFP cells; read-out: INHIBITION
# Method in brief: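 Uninfected HepG2-A16-CD81EGFP cells, 3 × 10^3 per well, 1536-well, plated on prespotted compound at 10 μM final, parasite-free screening media added to match infected plates; puromycin 10 μM positive, DMSO 0.5% negative; run in parallel with 48 h PbLuc assay at 37 °C, 5% CO2; viability by CellTiter-Glo luminescence, normalized to controls.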
row,Compound,cytotoxicity at 10 µM [%]
1,Cc1ccc(-n2ncc(C(=O)NC3CC(C)(C)NC(C)(C)C3)c2N)cc1,-4.2
2,O=C(CNC(=O)N1CCN(c2cccc(Cl)c2)CC1)Nc1ccccn1,-0.74
3,COCCn1ccc(=O)c(OCC(=O)Nc2cccc(Cl)c2)c1C,2.16
4,NC(=O)Cn1c(CO)cnc1SCC(=O)NCc1ccccc1Cl,-4.24
5,CCOC(=O)CCC(=O)N1CCC(Oc2ncccc2Cl)CC1,-5.57
6,O=C1CCC2(CCCN(C(=O)Cc3ccccn3)C2)N1 (stereo unspecified),4
7,O=C(CC1CC1)N1CCC2(COCc3cnc(-c4ccccc4)nc32)C1 (stereo unspecified),2.02
8,COCCNC(=O)Cn1c(-c2ccc(F)cc2)nc(C)c(CCO)c1=O,-15
9,CC/N=c1\nc(NCC)nc2n1C(O)(Nc1cc(C)ccc1C)CS2 (stereo unspecified),10.3
10,Oc1nc(N2CCOCC2)nc2nccc(-c3ccccn3)c12,7.52
11,O=C1CC(c2ccncc2)c2c(c(C(=O)O)cn2-c2ccc(F)cc2)N1 (stereo unspecified),10.1
12,O=C(NC[C@H]1OC[C@@H]2CCN(C(=O)c3ccco3)C[C@@H]21)C1CC1,-6.2
13,O=C(c1ccco1)N1CCC2(CCOC2)C1 (stereo unspecified),-3.65
14,CCN(CC)C(=O)c1nnc2ccc(N3CCOCC3)cc2n1,5.37
15,Cc1ncc(C(=O)N2CC(C(=O)N3CCOCC3)C2)c(C)n1,3.54
16,CC(C)(CNC(=O)Nc1ccc(S(=O)(=O)C(F)F)cc1)N1CCOCC1,4.44
17,Cc1ccc(-n2cc(C(=O)NCc3nnc4n3CCCCC4)nn2)cc1,-3.32
18,N#Cc1cc(F)ccc1NCc1ccc(Cn2cncn2)cc1,8.75
19,O=C(NC1(C(=O)O)CCCCC1)C1Cc2ccccc2O1 (stereo unspecified),10.9
20,CC1COCCN1C(=O)COc1cccc(Oc2ccccn2)c1 (stereo unspecified),-5.15
21,CN(C1CCCCC1)S(=O)(=O)NCC1Cc2ccccc2O1 (stereo unspecified),4.19

row,Compound,cytotoxicity at 10 µM [%]
1,CSc1ncccc1C(=O)NC(C)c1cccc(N2CCOC2=O)c1 (stereo unspecified),-9.05
2,CC(C)n1cnnc1CNC(=O)c1cnn(-c2ccccc2)c1,11.9
3,Cc1nc(-c2ccc(S(=O)(=O)N3CCC=C(F)C3)cc2)co1,13.4
4,CCN(CC)C1CCN(C(=O)NCc2cccc(-n3ccnc3)c2)C1 (stereo unspecified),-4.45
5,Cn1cc(C(=O)CC2CCCN2C(=O)c2ccn3ccnc3c2)cn1 (stereo unspecified),-5.81
6,COCC1CCN(CCCc2cccc(OC)c2)CC1,-11
7,Cc1nn(C)c(C)c1C(=O)NCc1cc(N(C)C)nc2ccccc12,-1.08
8,CC(NC(=O)c1ccnc(C2CC2)n1)C1(N2CCOCC2)CCCC1 (stereo unspecified),4.21
9,CC(C)(C)c1n[nH]c(C2CN(C(=O)c3cc(C4CC4)[nH]n3)CCO2)n1 (stereo unspecified),-7.2
10,CC(C)CC(CCO)CNC(=O)N1CCC1(C)C (stereo unspecified),-3.25
11,CCOc1ccccc1C(CC(=O)O)NC(C)=O (stereo unspecified),-4.19
12,Cc1nn(C)c(C)c1OCC(=O)N1CCC(O)(C(F)(F)F)CC1,-5.09
13,Cc1ccc(F)c(OC2CCCN(c3cnn(C)c3)C2=O)c1 (stereo unspecified),-6.43
14,CC(Cn1cncn1)NC(=O)Nc1ccc(F)cc1OCC1CC1 (stereo unspecified),4.34
15,N#CCCN(c1ccccc1)S(=O)(=O)CC1CCCCO1 (stereo unspecified),-4.69
16,CC(C)Cc1ccc(S(=O)(=O)NCCCN2CCNC(=O)C2)cc1,-4.36
17,O=C(NCc1ccccn1)Nc1ccc2[nH]nnc2c1,6.77
18,CC(C)(C)CN(CCC#N)C(=O)Cc1ccc(-n2cnnn2)cc1,1.18
19,CN(C)c1ccc(NC(=O)NCc2ccc(Cl)s2)cn1,6.43
20,Cn1cnc2c1CCN(Cc1c(Cl)ccc3cccnc13)C2,5.55
21,CC(C)OCCCNC(=O)N(C)C(C)c1ccc(-n2cncn2)cc1 (stereo unspecified),4.08

row,Compound,cytotoxicity at 10 µM [%]
1,CC(O)CN1CCN(CCOCC(F)(F)F)CC1 (stereo unspecified),-3.51
2,CC(=O)N(C)CC(=O)Nc1ccc(C)cc1OCc1ccccc1,2.22
3,CN1CCC(CNC(=O)c2cccc(NC(N)=O)c2)c2ccccc21 (stereo unspecified),3.86
4,Cc1sc(CNS(N)(=O)=O)nc1-c1ccc(Cl)cc1,-7.45
5,CS(=O)(=O)N1CCC(Nc2ccnc3ccc(Cl)cc23)CC1,54.3
6,CSCC(=O)NS(=O)(=O)c1ccc(C#N)c(C(F)(F)F)c1,17.2
7,COc1cc2ccn(CCS(C)(=O)=O)c(=O)c2cc1F,18.5
8,O=C(O)c1ccc(F)c(S(=O)(=O)Nc2c(F)cccc2-n2cccn2)c1,-5.59
9,NC(=O)C1CCN(C(=O)NCc2ccccc2Cn2cncn2)CC1,3.98
10,CNc1cc(N2CCCC2CNCc2ccccn2)ncn1 (stereo unspecified),7.31
11,Cc1cc(C)n(C2CCCN(C(=O)c3ccc(F)cc3F)C2)n1 (stereo unspecified),0.743
12,CC(C)c1nnc(CN2CCC3(CC2)Nc2ccccc2NC3=O)o1,-1.48
13,CCCN1CC2(CCN(C)CC2)CC1C(=O)NCCn1cccn1 (stereo unspecified),-5.46
14,Cc1ccccc1-n1cc(CNc2ncnc3c2CCNCC3)cn1,1.25
15,CS(=O)(=O)c1ccc(-c2cc(C3CC3)c(C#N)c(N)n2)cc1,-8.11
16,c1ccc2oc(N3CCCC4(CCOC4)C3)nc2c1 (stereo unspecified),-6.27
17,c1ccn2c(C3CCCN(c4ncnc5c4CCNC5)C3)nnc2c1 (stereo unspecified),-7.94
18,Cc1ccccc1CN1CCN(C(=O)CN2CCOC2=O)CC1,-8.03
19,CC(C)[C@@H](N)C(=O)NCc1cccnc1N1CCc2ccccc2C1,11
20,COc1ccc(F)c(F)c1CN1CCN(CC(C)C)C(=O)C1C (stereo unspecified),-6.29
21,CN(C)c1ccccc1C(=O)N1C[C@@H](CN2CCOCC2)[C@@H](CO)C1,-4.09

row,Compound,cytotoxicity at 10 µM [%]
1,CC(C)=CCN1CCC(c2nccn2Cc2cscn2)CC1,-13
2,CC(C)c1n[nH]c(C2CN(C(=O)c3cc(C4CC4)[nH]n3)CCO2)n1 (stereo unspecified),-5.95
3,CCn1ccnc1CN1CCCN(C(=O)Cn2nc(C)cc2C)CC1,-0.505
4,Cc1ccccc1NC(=O)c1cncc(C2CCNCC2)n1,1.54
5,CC(C)C[C@H](N)c1nnc(SCC(N)=O)o1,4.95
6,CCOc1ccc(Br)cc1-c1cc(N)[nH]n1,-2.97
7,Fc1ccc(C2(CNC3=NCCCN3)CCC2)cc1,7.2
8,O=C1NC(c2ccccc2)=N[C@@]12CC[C@@H]1CN(Cc3ccccc3)C[C@@H]12,-5.23
9,CN(C)C(=O)CN1CCC2(CCN(Cc3nccs3)CC2)C1=O,1.31
10,O=S(=O)(C1CC1)N1CCO[C@H]2[C@H](Oc3cccnc3)CC[C@@H]21,-0.24
11,Cc1n[nH]c2ncc(CNC3CCN(Cc4ccccn4)CC3)cc12,7.14
12,Cc1noc(C)c1CN1CCN(C)c2ncccc2C1,-77
13,Cc1ccc(CNC(=O)c2nc3c(o2)CN(C(=O)c2cccnc2)C3)o1,0.109
14,Cc1nc(CN2C[C@@H]3CN(C(=O)C4(C#N)CC4)C[C@@H]3C2=O)cs1,-70.7
15,CN(Cc1cccnc1)C1CC2(CCN(c3ncccn3)CC2)C1,-3.31
16,Oc1cccc(CN2C[C@@H]3CC[C@H]2CN(Cc2ccncc2)C3)c1,-131
17,COCCC(=O)N1C[C@@H]2CC[C@H]1CN(C1Cc3ccccc3C1)C2,-7.43
18,Cc1cc(C(=O)NC2CCC3(CCC(=O)N3)CC2)no1 (stereo unspecified),4.23
